Results from ChEMBL document CHEMBL1955807, “Enaminones 12. An explanation of anticonvulsant activity and toxicity per Linus Pauling's clathrate hypothesis” (Eur J Med Chem, 2012).
Active and inactive are the calls of the source. The rule behind the calls is not given here.

Tests used:
Mus musculus [1] = assay: Anticonvulsant activity in CF1 mouse assessed as protection against maximal electroshock-induced seizure up to 300 mg/kg, ip after 30 mins to 4 hrs; assay type: functional, organism-based; set-up: dose 300 mg/kg
Outline: (§1)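 Phase I screen in mice: compounds suspended in 30% poly(ethylene glycol) 400 and given ip at three dose levels (30, 100 and 300 mg/kg). Anticonvulsant protection (MES, scPTZ) and neurologic toxicity by rotorod (inability to grasp) recorded 30 min and 4 h after dosing. Results were reported as animals affected over animals tested. Class 1 means activity at ≤100 mg/kg; class 3 means no activity at 300 mg/kg.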

Mus musculus [2] = assay: Anticonvulsant activity in CF1 mouse assessed as protection against subcutaneous pentylenetetrazole-induced seizure at 300 mg/kg, ip after 30 mins; assay type: functional, organism-based; set-up: dose 300 mg/kg; outline: as §1
Mus musculus [3] = assay: Neurotoxicity in CF1 mouse at 300 mg/kg, ip after 30 mins by rotarod test; assay type: toxicity, organism-based; set-up: dose 300 mg/kg, route intraperitoneal; conditions: in vivo, 0.5 h; outline: as §1
Mus musculus [4] = assay: Neurotoxicity in CF1 mouse at 300 mg/kg, ip after 4 hrs by rotarod test; assay type: toxicity, organism-based; set-up: dose 300 mg/kg, route intraperitoneal; conditions: in vivo; outline: as §1
Mus musculus [5] = assay: Toxicity in CF1 mouse assessed as mortality at 30 mg/kg, ip after 4 hrs; assay type: organism-based; set-up: dose 30 mg/kg, route intraperitoneal; conditions: in vivo
Mus musculus [6] = assay: Toxicity in CF1 mouse assessed as mortality at 30 mg/kg, ip after 30 mins; assay type: organism-based; set-up: dose 30 mg/kg, route intraperitoneal; conditions: in vivo, 0.5 h
Mus musculus [7] = assay: Neurotoxicity in CF1 mouse assessed as myoclonic jerks at 100 mg/kg, ip after 4 hrs by rotarod test; assay type: toxicity, organism-based; set-up: dose 100 mg/kg, route intraperitoneal; conditions: in vivo; outline: as §1
Mus musculus [8] = assay: Neurotoxicity in CF1 mouse assessed as muscle spasms at 100 to 300 mg/kg, ip after 30 mins by rotarod test; assay type: toxicity, organism-based, Muscle tissue; set-up: dose 100-300 mg/kg, route intraperitoneal; conditions: in vivo, 0.5 h; outline: as §1
Mus musculus [9] = assay: Anticonvulsant activity in CF1 mouse assessed as protection against maximal electroshock-induced seizure at 100 mg/kg, ip after 15 mins; assay type: functional, organism-based; set-up: dose 100 mg/kg
Mus musculus [10] = assay: Neurotoxicity in CF1 mouse at 100 mg/kg, ip after 30 mins by rotarod test; assay type: toxicity, organism-based; set-up: dose 100 mg/kg, route intraperitoneal; conditions: in vivo, 0.5 h; outline: as §1
Rattus norvegicus [11] = assay: Anticonvulsant activity in ip dosed Sprague-Dawley rat assessed as protection against maximal electroshock-induced seizure; assay type: functional
Outline: (§2)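 Phase VIB in male Sprague-Dawley rats dosed ip. The median effective dose (MES ED50) and median neurotoxic dose (TD50) were determined with confidence limits. Protective index was calculated as TD50/ED50.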

[12] = Neurotoxicity in ip dosed Sprague-Dawley rat by rotarod test; assay type: toxicity, organism-based; conditions: in vivo; outline: as §2
Rattus norvegicus [13] = organism: Rattus norvegicus; assay: Protective index, ratio of TD50 for Sprague-Dawley rat by rotarod test to ED50 for Sprague-Dawley rat by MES test
Rattus norvegicus [14] = organism: Rattus norvegicus; assay: Anticonvulsant activity in rat assessed as protection against maximal electroshock-induced seizure; assay type: functional; outline: as §2
[15] = Neurotoxicity in rat; assay type: toxicity, organism-based; conditions: in vivo; outline: as §2
Rattus norvegicus [16] = organism: Rattus norvegicus; assay: Protective index, ratio of TD50 for rat to ED50 for rat; outline: as §2
Mus musculus [17] = assay: Neurotoxicity in CF1 mouse assessed as muscle spasms at 100 mg/kg, ip by rotarod test; assay type: toxicity, organism-based, Muscle tissue; set-up: dose 100 mg/kg, route intraperitoneal; conditions: in vivo; outline: as §1
Mus musculus [18] = assay: Neurotoxicity in CF1 mouse assessed as muscle spasms at 300 mg/kg, ip by rotarod test; assay type: toxicity, organism-based, Muscle tissue; set-up: dose 300 mg/kg, route intraperitoneal; conditions: in vivo; outline: as §1
Mus musculus [19] = assay: Neurotoxicity in CF1 mouse up to 300 mg/kg, ip after 30 mins to 4 hrs by rotarod test; assay type: toxicity, organism-based; set-up: dose 300 mg/kg, route intraperitoneal; conditions: in vivo; outline: as §1
Rattus norvegicus [20] = assay: Anticonvulsant activity in Sprague-Dawley rat assessed as protection against subcutaneous pentylenetetrazole-induced seizure at 30 mg/kg, ip after 4 hrs; assay type: functional, organism-based; set-up: dose 30 mg/kg
Rattus norvegicus [21] = assay: Anticonvulsant activity in Sprague-Dawley rat assessed as protection against maximal electroshock-induced seizure at 30 mg/kg, ip after 1 hr
Mus musculus [22] = assay: Neurotoxicity in CF1 mouse at 300 mg/kg, ip after 30 mins to 4 hrs by rotarod test; assay type: toxicity, organism-based; set-up: dose 300 mg/kg, route intraperitoneal; conditions: in vivo; outline: as §1
Mus musculus [23] = assay: Anticonvulsant activity in CF1 mouse assessed as protection against maximal electroshock-induced seizure at 100 mg/kg, ip after 30 mins; assay type: functional, organism-based; set-up: dose 100 mg/kg; outline: as §1
Mus musculus [24] = assay: Anticonvulsant activity in CF1 mouse assessed as protection against maximal electroshock-induced seizure at 300 mg/kg, ip after 30 mins to 4 hrs; assay type: functional, organism-based; set-up: dose 300 mg/kg; outline: as §1
Mus musculus [25] = assay: Neurotoxicity in CF1 mouse at 100 mg/kg, ip by rotarod test; assay type: toxicity, organism-based; set-up: dose 100 mg/kg, route intraperitoneal; conditions: in vivo; outline: as §1

In the case of Cc1oncc1CNC1=CC(=O)CC(C)C1 (stereo unspecified), the Activity (Mus musculus [1]) is reported as “inactive” and the Activity (Mus musculus [2]) is reported as “inactive”.
In the case of Cc1cc(C(=O)NC2=CC(=O)CC(C)C2)no1 (stereo unspecified), the Activity (Mus musculus [3]) is reported as “Toxic”, the Activity (Mus musculus [4]) is reported as “Toxic” and the Activity (Mus musculus [1]) is reported as “inactive”. The Activity (Mus musculus [2]) was “inactive”.
With CC1(C)CC(=O)C=C(N)C1 the Activity (Mus musculus [5]) was “Toxic”, the Activity (Mus musculus [6]) was “Toxic” and the Activity (Mus musculus [7]) was “Toxic”. The Activity (Mus musculus [8]) was “Toxic”, the Activity (Mus musculus [1]) was “inactive” and the Activity (Mus musculus [2]) was “inactive”.
In the case of Cc1cc(NC2=CC(=O)CC(C)C2)no1 (stereo unspecified), the Activity (Mus musculus [2]) is reported as “Active”, the Activity (Mus musculus [9]) is reported as “Active” and the Activity (Mus musculus [10]) is reported as “Toxic”. The ED50 (Rattus norvegicus [11]) was 66 mg/kg, the TD50 [12] was > 120 mg/kg and the PI (Rattus norvegicus [13]) was 1.8.
For Cc1cc(NC2=CC(=O)C(C(=O)OC(C)(C)C)C(C)C2)no1 (stereo unspecified), the ED50 (Rattus norvegicus [14]) was 28.1 mg/kg, the TD50 [15] was > 500 mg/kg and the PI (Rattus norvegicus [16]) was >17.8.
For CC1CC(=O)C=C(N)C1 (stereo unspecified), the Activity (Mus musculus [17]) was “Toxic”, the Activity (Mus musculus [3]) was “Toxic” and the Activity (Mus musculus [18]) was “Toxic”. The Activity (Mus musculus [1]) was “inactive” and the Activity (Mus musculus [2]) was “inactive”.
With Cc1cccc(C)c1NC(=O)c1conc1C the ED50 (Rattus norvegicus [14]) was 8.9 mg/kg, the TD50 [15] was > 500 mg/kg and the PI (Rattus norvegicus [16]) was >56.2.
In the case of Cc1cc(C(=O)Nc2c(C)cccc2C)no1, the ED50 (Rattus norvegicus [14]) is reported as 5.5 mg/kg, the TD50 [15] is reported as > 500 mg/kg and the PI (Rattus norvegicus [16]) is reported as >90.9.
With Cc1oncc1CNC1=CC(=O)CC(C)(C)C1 the Activity (Mus musculus [1]) was “inactive” and the Activity (Mus musculus [2]) was “inactive”.
For Cc1cc(NC2=CC(=O)CCC2)no1, the Activity (Mus musculus [1]) was “inactive”, the Activity (Mus musculus [2]) was “Active” and the Activity (Mus musculus [19]) was “Non-toxic”. The Activity (Rattus norvegicus [20]) was “Active” and the Activity (Rattus norvegicus [21]) was “Active”.
With CCOC(=O)C1C(=O)C=C(Nc2cc(C)on2)CC1C (stereo unspecified) the ED50 (Rattus norvegicus [14]) was 68.9 mg/kg, the TD50 [15] was > 500 mg/kg and the PI (Rattus norvegicus [16]) was >7.3.
In the case of Cc1cc(C(=O)NC2=CC(=O)CC(C)(C)C2)no1, the Activity (Mus musculus [1]) is reported as “inactive” and the Activity (Mus musculus [2]) is reported as “inactive”.
In the case of Cc1cc(C(=O)NC2=CC(=O)CCC2)no1, the Activity (Mus musculus [1]) is reported as “inactive” and the Activity (Mus musculus [2]) is reported as “inactive”.
For Cc1cc(NC(=O)c2c(C)cccc2C)no1 [SORETOLIDE], the ED50 (Rattus norvegicus [14]) was 9.2 mg/kg, the TD50 [15] was > 500 mg/kg and the PI (Rattus norvegicus [16]) was >54.3.
For Cc1cc(NC2=CC(=O)C(C(=O)OC(C)(C)C)C(C(F)(F)F)C2)no1 (stereo unspecified), the Activity (Mus musculus [1]) was “inactive” and the Activity (Mus musculus [2]) was “inactive”.
For Cc1cc(NC2=CC(=O)CC(C)(C)C2)no1, the Activity (Mus musculus [22]) was “Toxic”, the Activity (Mus musculus [2]) was “inactive” and the Activity (Mus musculus [10]) was “Toxic”. For the same molecule, the Activity (Mus musculus [23]) was “Active” and the Activity (Mus musculus [24]) was “Active”.
For NC1=CC(=O)CCC1, the Activity (Mus musculus [17]) was “Toxic”, the Activity (Mus musculus [25]) was “Toxic” and the Activity (Mus musculus [3]) was “Toxic”. The Activity (Mus musculus [1]) was “inactive” and the Activity (Mus musculus [2]) was “inactive”.
